Results: ChEMBL document CHEMBL1151761, “Radiohalogenated prostate-specific membrane antigen (PSMA)-based ureas as imaging agents for prostate cancer” (J Med Chem, 2008)

What was measured:
Type in all cases: ADME, organism-based
Kidney [1] = test: Biodistribution in kidney of PSMA expressing human PC3 PIP and PSMA deficient human PC3 flu cells xenografted SCID mouse at 2 uCi, iv after 2 hrs; details: in vivo
[2] = Ratio of drug level in tumor to muscle of human PSMA expressing PC3 PIP and PSMA deficient human PC3 flu cells xenografted SCID mouse at 2 uCi, iv after 60 mins; details: in vivo, 1 h
Procedure, shortened: (§1)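 Male SCID mice carried subcutaneous PSMA+ PC-3 PIP (left shoulder) and PC-3 flu (right shoulder) xenografts, 1-5 × 10^6 cells in HBSS, and were used at 3-5 mm tumor diameter. Tail-vein injection of 2 µCi radioligand; four mice per time point, killed by cervical dislocation. %ID/g from a standard dilution of the dose, decay-corrected, mean ± SD; PIP tumor:organ ratios.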

Spleen = test: Biodistribution in spleen of PSMA expressing human PC3 PIP and PSMA deficient human PC3 flu cells xenografted SCID mouse at 2 uCi, iv after 60 mins; details: in vivo, 1 h
[3] = Ratio of drug level in tumor to spleen of human PSMA expressing PC3 PIP and PSMA deficient human PC3 flu cells xenografted SCID mouse at 2 uCi, iv after 30 mins; details: in vivo, 0.5 h
Procedure, shortened: (§2)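 Male SCID mice carried subcutaneous xenografts: PSMA+ PC-3 PIP behind the left shoulder and PSMA− PC-3 flu behind the right, 1–5 × 10^6 cells in HBSS. Mice were used at 3–5 mm tumor diameter. 2 μCi was given by tail vein, and 4 mice per time point were killed by cervical dislocation. %ID/g came from a standard dilution of the dose, decay-corrected. Ratio is PIP tumor %ID/g to organ %ID/g.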

[4] = Ratio of drug level in tumor to pancreas of human PSMA expressing PC3 PIP and PSMA deficient human PC3 flu cells xenografted SCID mouse at 2 uCi, iv after 5 hrs; details: in vivo; procedure, shortened: as §2
[5] = Ratio of drug level in tumor to liver of human PSMA expressing PC3 PIP and PSMA deficient human PC3 flu cells xenografted SCID mouse at 2 uCi, iv after 30 mins; details: in vivo, 0.5 h; procedure, shortened: as §1
[6] = Ratio of drug level in tumor to muscle of human PSMA expressing PC3 PIP and PSMA deficient human PC3 flu cells xenografted SCID mouse at 2 uCi, iv after 5 hrs; details: in vivo; procedure, shortened: as §1
[7] = Ratio of drug level in tumor to stomach of human PSMA expressing PC3 PIP and PSMA deficient human PC3 flu cells xenografted SCID mouse at 2 uCi, iv after 30 mins; details: in vivo, 0.5 h; procedure, shortened: as §2
[8] = Ratio of drug level in tumor to liver of human PSMA expressing PC3 PIP and PSMA deficient human PC3 flu cells xenografted SCID mouse at 2 uCi, iv after 2 hrs; details: in vivo; procedure, shortened: as §1
Blood [9] = test: Biodistribution in blood of PSMA expressing human PC3 PIP and PSMA deficient human PC3 flu cells xenografted SCID mouse at 2 uCi, iv after 60 mins; details: in vivo, 1 h
Lung [10] = test: Biodistribution in lung of PSMA expressing human PC3 PIP and PSMA deficient human PC3 flu cells xenografted SCID mouse at 2 uCi, iv after 60 mins; details: in vivo, 1 h
[11] = Biodistribution in PC3 PIP tumor of PSMA expressing human PC3 PIP and PSMA deficient human PC3 flu cells xenografted SCID mouse at 2 uCi, iv after 2 hrs; details: in vivo
Urinary bladder [12] = test: Biodistribution in bladder of PSMA expressing human PC3 PIP and PSMA deficient human PC3 flu cells xenografted SCID mouse at 2 uCi, iv after 5 hrs; details: in vivo
[13] = Ratio of drug level in tumor to large intestine of human PSMA expressing PC3 PIP and PSMA deficient human PC3 flu cells xenografted SCID mouse at 2 uCi, iv after 5 hrs; details: in vivo; procedure, shortened: as §1
[14] = Biodistribution in large intestine of PSMA expressing human PC3 PIP and PSMA deficient human PC3 flu cells xenografted SCID mouse at 2 uCi, iv after 2 hrs; details: in vivo; procedure, shortened: as §1
Pancreas = test: Biodistribution in pancreas of PSMA expressing human PC3 PIP and PSMA deficient human PC3 flu cells xenografted SCID mouse at 2 uCi, iv after 2 hrs; details: in vivo
[15] = Ratio of drug level in tumor to large intestine of human PSMA expressing PC3 PIP and PSMA deficient human PC3 flu cells xenografted SCID mouse at 2 uCi, iv after 2 hrs; details: in vivo; procedure, shortened: as §1
Kidney [16] = test: Biodistribution in kidney of PSMA expressing human PC3 PIP and PSMA deficient human PC3 flu cells xenografted SCID mouse at 2 uCi, iv after 60 mins; details: in vivo, 1 h
Stomach = test: Biodistribution in stomach of PSMA expressing human PC3 PIP and PSMA deficient human PC3 flu cells xenografted SCID mouse at 2 uCi, iv after 2 hrs; details: in vivo
Urinary bladder [17] = test: Biodistribution in bladder of PSMA expressing human PC3 PIP and PSMA deficient human PC3 flu cells xenografted SCID mouse at 2 uCi, iv after 60 mins; details: in vivo, 1 h
Liver = test: Biodistribution in liver of PSMA expressing human PC3 PIP and PSMA deficient human PC3 flu cells xenografted SCID mouse at 2 uCi, iv after 30 mins; details: in vivo, 0.5 h
Heart = test: Biodistribution in heart of PSMA expressing human PC3 PIP and PSMA deficient human PC3 flu cells xenografted SCID mouse at 2 uCi, iv after 30 mins; details: in vivo, 0.5 h
Blood [18] = test: Biodistribution in blood of PSMA expressing human PC3 PIP and PSMA deficient human PC3 flu cells xenografted SCID mouse at 2 uCi, iv after 30 mins; details: in vivo, 0.5 h
Muscle tissue = test: Biodistribution in muscle of PSMA expressing human PC3 PIP and PSMA deficient human PC3 flu cells xenografted SCID mouse at 2 uCi, iv after 5 hrs; details: in vivo
Lung [19] = test: Biodistribution in lung of PSMA expressing human PC3 PIP and PSMA deficient human PC3 flu cells xenografted SCID mouse at 2 uCi, iv after 5 hrs; details: in vivo
[20] = Ratio of drug level in tumor to muscle of human PSMA expressing PC3 PIP and PSMA deficient human PC3 flu cells xenografted SCID mouse at 2 uCi, iv after 30 mins; details: in vivo, 0.5 h; procedure, shortened: as §1
Lung [21] = test: Biodistribution in lung of PSMA expressing human PC3 PIP and PSMA deficient human PC3 flu cells xenografted SCID mouse at 2 uCi, iv after 30 mins; details: in vivo, 0.5 h
[22] = Ratio of drug level in tumor to spleen of human PSMA expressing PC3 PIP and PSMA deficient human PC3 flu cells xenografted SCID mouse at 2 uCi, iv after 2 hrs; details: in vivo; procedure, shortened: as §2
Kidney [23] = test: Biodistribution in kidney of PSMA expressing human PC3 PIP and PSMA deficient human PC3 flu cells xenografted SCID mouse at 2 uCi, iv after 5 hrs; details: in vivo
Blood [24] = test: Biodistribution in blood of PSMA expressing human PC3 PIP and PSMA deficient human PC3 flu cells xenografted SCID mouse at 2 uCi, iv after 2 hrs; details: in vivo
[25] = Biodistribution in PC3 PIP tumor of PSMA expressing human PC3 PIP and PSMA deficient human PC3 flu cells xenografted SCID mouse at 2 uCi, iv after 30 mins; details: in vivo, 0.5 h; procedure, shortened: as §1

For `O=C(O)CC[C@H](NC(=O)N[C@@H](CCCCNC(=O)c1ccc([18F])cc1)C(=O)O)C(=O)O`, the Drug uptake (Kidney [1]) was 29 % ID/g, the Ratio [2] was 13 and the Drug uptake (Spleen) was 7.2 % ID/g. The Ratio [3] was 0.7, the Ratio [4] was 70 and the Ratio [5] was 1. The Ratio [6] was 35, the Ratio [7] was 11 and the Ratio [8] was 0.3. For the same compound, the Drug uptake (Blood [9]) was 0.7 % ID/g, the Drug uptake (Lung [10]) was 0.5 % ID/g and the Drug uptake [11] was 3.7 % ID/g. The Drug uptake (Urinary bladder [12]) was 5.2 % ID/g, the Ratio [13] was 6 and the Drug uptake [14] was 0.2 % ID/g. The Drug uptake (Pancreas) was 0.15 % ID/g, the Ratio [15] was 19 and the Drug uptake (Kidney [16]) was 48 % ID/g. For the same compound, the Drug uptake (Stomach) was 0.3 % ID/g, the Drug uptake (Urinary bladder [17]) was 17 % ID/g and the Drug uptake (Liver) was 8.7 % ID/g. The Drug uptake (Heart) was 0.8 % ID/g, the Drug uptake (Blood [18]) was 2.5 % ID/g and the Drug uptake (Muscle tissue) was 0.1 % ID/g. For the same compound, the Drug uptake (Lung [19]) was 0.1 % ID/g, the Ratio [20] was 4 and the Drug uptake (Lung [21]) was 1.7 % ID/g. It also gave a Ratio [22] of 1, a Drug uptake (Kidney [23]) of 14 % ID/g and a Drug uptake (Blood [24]) of 0.4 % ID/g. The Drug uptake [25] was 8.6 % ID/g.
